Calls of active or inactive are those of the source. The calls are words filed in the database; no cut-off is given here.
Legend:
SW480 [1] = test: Induction of morphological changes in human SW480 cells assessed as induction of massive cell flattening at 2.5 uM incubated for 48 hrs by phase contrast microscopy; assay type: functional, cell-based
SW480 (Homo sapiens) = test: Cytotoxicity against human SW480 cells pre-incubated with CuCl2 for 60 mins followed by compound addition for 72 hrs by MTT assay
HL-60 = test: Induction of intracellular ROS generation in human HL60 cells at 1 and 5 uM in presence of CuCl2 incubated for 30 mins by DCF-DA staining based fluorescence assay; assay type: functional, cell-based
Outline: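 HL-60 cells (5 × 10^5 per sample, phenol-free Hanks balanced salt solution) were loaded with DCF-DA for 30 min. CuCl2 was added 15 min before the thiosemicarbazone, at a ligand:Cu ratio of 1:1 or 1:2. Drug exposure lasted a further 30 min, and mean fluorescence was read by flow cytometry. H2O2 (200 μM) served as control. Data are mean ± SD of three experiments.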

physchem = conditions: n-octanol/water, pH 7.4
SW480 [2] = test: Induction of morphological changes in human SW480 cells assessed as induction of vesicular blebbing in cytosol at 2.5 uM incubated for 48 hrs by phase contrast microscopy; assay type: functional, cell-based
SW480 [3] = test: Induction of morphological changes in human SW480 cells assessed as induction of vacuoles at 2.5 uM incubated for 24 hrs by phase contrast microscopy; assay type: functional, cell-based
Outline: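 SW480 cells (MEM + 10% FCS) were treated for 24 h and then photographed at 400× magnification with an sCMOS camera on a fluorescence microscope to visualise cytoplasmic vacuoles.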

| SMILES | Activity (SW480 [1]) | Activity (SW480 (Homo sapiens)) | Activity (HL-60) | other results |
| --- | --- | --- | --- | --- |
| CNc1cccnc1/C=N/NC(=S)N(C)C | inactive | Active | – | – |
| CNc1cccnc1/C=N/N=C(/N)S | Active | – | – | – |
| CN(C)C(=S)N/N=C/c1ncccc1N | – | – | Active | logD (physchem): 1.3 |
| CN(C)C(=S)N/N=C/c1ncccc1N(C)C | – | – | Active | Activity (SW480 [2]): Active; Activity (SW480 [3]): Active |
| CNC(=S)N/N=C/c1ncccc1N | Active | – | – | – |
| CN(C)C(=S)NN=C(c1ccccn1)c1ccccn1 | – | Active | – | – |
| CNC(=S)N/N=C/c1ncccc1N(C)C | inactive | Active | Active | Activity (SW480 [2]): Active |
| NC(=S)N/N=C/c1ncccc1N | Active | inactive | Active | – |
| CN(C)c1cccnc1/C=N/NC(N)=S | – | Active | – | – |

Reference: ChEMBL document CHEMBL4425126 (J Med Chem, 2016)
